We go through two molecules from ChEMBL document CHEMBL2029317, “(Z)-2-(2-bromophenyl)-3-{[4-(1-methyl-piperazine)amino]phenyl}acrylonitrile (DG172): an orally bioavailable PPARβ/δ-selective ligand with inverse agonistic properties” (J Med Chem, 2012).

What is called half-life is the time in which the quantity being followed falls by half. A lower half-life goes with rapid decline. As usually defined, the Cmax is the peak of the concentration-time curve. For orientation: AUC means concentration integrated over time. A word on the bioavailability: it is dose-corrected exposure relative to a reference, in per cent.

For data set [1], the target named is T1, Peroxisome proliferator-activated receptor delta (Mus musculus) (UniProt P35396).
T1 sequence (whole entry): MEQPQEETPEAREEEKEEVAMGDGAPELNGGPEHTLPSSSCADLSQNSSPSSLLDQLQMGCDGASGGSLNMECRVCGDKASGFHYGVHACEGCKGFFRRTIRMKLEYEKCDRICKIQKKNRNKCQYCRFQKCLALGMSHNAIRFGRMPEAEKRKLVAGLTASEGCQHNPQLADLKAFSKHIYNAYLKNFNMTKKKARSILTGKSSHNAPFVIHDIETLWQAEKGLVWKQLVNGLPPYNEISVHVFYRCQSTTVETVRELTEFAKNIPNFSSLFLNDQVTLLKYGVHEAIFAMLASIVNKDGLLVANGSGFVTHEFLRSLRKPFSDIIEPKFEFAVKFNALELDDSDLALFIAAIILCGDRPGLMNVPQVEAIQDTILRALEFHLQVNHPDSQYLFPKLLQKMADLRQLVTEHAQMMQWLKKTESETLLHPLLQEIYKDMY
The data set can be described thus: Inverse agonist activity at GST-tagged recombinant mouse PPARbeta/delta assessed as increase in corepressor peptide SMRT-ID2 interaction after 60 mins by TR-FRET assay. Type of data set: functional. In outline: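 LanthaScreen TR-FRET coregulator assay: recombinant GST-PPARβ/δ LBD, labelled by a terbium-coupled anti-GST antibody, was incubated with fluorescein-labelled SMRT-ID2 corepressor peptide and compound. Signal is the 520/495 nm emission ratio, as triplicate averages ± SD, with t test against untreated sample.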
(In general: In TR-FRET formats the signal depends on donor and acceptor labels being close together.)

Data set [2] deals with T1, Peroxisome proliferator-activated receptor delta (Mus musculus). The data set can be described thus: Antagonist activity at PPARbeta/delta in mouse NIH3T3 cells coexpressing LexA assessed as decrease in L165,041-induced transcriptional activation at 1 uM after 48 hrs by luciferase reporter gene assay relative to control. Type of data set: functional, cell-based. Summed up:
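NIH3T3 cells were transfected with LexA-PPARα, -PPARβ/δ or -PPARγ fusion plasmids plus the 7L-TATAi luciferase reporter. From 4 h post-transfection, cells received inhibitory ligand (1 μM) for 48 h. Agonists followed: GW7647 300 nM (PPARα), L165,041 1 μM (PPARβ/δ) or GW1929 300 nM (PPARγ), or agonist solvent. Induction is luciferase activity with agonist relative to solvent; triplicates with t test.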

Data set [3] addresses T2, Peroxisome proliferator-activated receptor alpha (Homo sapiens) (UniProt Q07869).
T2 sequence (whole entry): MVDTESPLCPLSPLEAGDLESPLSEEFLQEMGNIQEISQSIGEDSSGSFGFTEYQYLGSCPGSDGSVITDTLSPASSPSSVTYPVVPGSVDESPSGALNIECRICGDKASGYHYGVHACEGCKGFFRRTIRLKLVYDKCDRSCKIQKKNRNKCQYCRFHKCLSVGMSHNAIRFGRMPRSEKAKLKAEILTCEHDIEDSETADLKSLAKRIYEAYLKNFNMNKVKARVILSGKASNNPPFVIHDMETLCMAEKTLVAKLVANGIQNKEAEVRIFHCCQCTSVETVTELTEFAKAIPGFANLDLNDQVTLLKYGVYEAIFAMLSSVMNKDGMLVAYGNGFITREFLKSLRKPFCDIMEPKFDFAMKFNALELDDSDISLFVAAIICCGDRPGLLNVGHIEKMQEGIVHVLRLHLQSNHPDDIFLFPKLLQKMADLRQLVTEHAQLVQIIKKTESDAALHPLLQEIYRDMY
The data set can be described thus: Displacement of fluormone Pan-PPAR Green from PPARalpha at 100 to 1000 nM after 60 mins by TR-FRET assay.

Data set [4] addresses T1, Peroxisome proliferator-activated receptor delta (Mus musculus). As to the kind of experiment: Displacement of fluormone Pan-PPAR Green from mouse recombinant GST-tagged PPARbeta/delta LBD after 60 mins by TR-FRET assay.
Data set [5] is described as follows: Half life in CD1 mouse plasma at 1 mg/kg, iv. Type of data set: ADME, organism-based. More on the design: dose 1 mg/kg, route intravenous. Summed up:
(§1)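 Male CD-1 mice dosed iv by tail vein (1 mg/kg) or po by gastric gavage (5 mg/kg). Vehicle was DMSO/Solutol HS 15/PBS pH 7.4 (5/5/90, v/v/v). Blood was taken at eight time points from 10 min to 12 h, by parallel sampling of three mice per point. Plasma was acetonitrile-precipitated and analysed by HPLC-MS/MS, and basic PK parameters were derived.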

Data set [6] in a line: Drug uptake in CD1 mouse blood at 5 mg/kg, po up to 30 mins.
The nature of data set [7]: Cmax in CD1 mouse at 5 mg/kg, po. Type of data set: ADME, organism-based. More on the design: dose 5 mg/kg, route oral. To be noted: in vivo. In outline: as §1
The next data set concerns Macrophage. As to the kind of experiment: Inhibition of Angptl expression in mouse Ppard-knock out macrophages at 1 uM after 6 hrs by RT-qPCR analysis. Type of data set: functional, cell-based. In outline:
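Macrophages from Ppard null and wild-type mice were treated with compound (1 μM), agonist L165,041 (500 nM) or DMSO solvent for 6 h. Angptl4 mRNA was measured by RT-qPCR with L27 as the normalizer.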
(In general: Quantitative PCR measures a nucleic acid by following its amplification.)

The test system of the next data set is Mus musculus. The data set can be described thus: AUC (infinity) in CD1 mouse at 5 mg/kg, po. Type of data set: ADME, organism-based, Plasma. More on the design: time infinity, dose 5 mg/kg, route oral. The following applies: in vivo. Summed up:
as §1

A short description of data set [8]: Half life in CD1 mouse at 5 mg/kg, po. The arrangement: dose 5 mg/kg, route oral. Type of data set: ADME, organism-based. To be noted: in vivo. In outline: as §1
A short description of data set [9]: Oral bioavailability in CD1 mouse at 5 mg/kg. To be noted: in vivo. Type of data set: ADME, organism-based. In outline:
as §1

For data set [10], the target named is T1, Peroxisome proliferator-activated receptor delta (Mus musculus). The following applies: 1 uM.

The structures appear in SMILES notation. The source made the active and inactive calls. The calls are words filed in the database; no cut-off is given here. Where only a bound is given, the exact number is not on record here.

Take `CN(C)c1ccc(/C=C(\C#N)c2ccccc2Cl)cc1`: the outcome in data set [1], in [2] and in data set [4] was Active. The result in data set [3] was inactive. Moreover, the half-life in data set [5] stood at 1.27 h. Also, the concentration at 0.5 h in data set [6] was no more than 6 ng/mL.
For the molecule `CN1CCN(c2ccc(/C=C(\C#N)c3ccccc3Br)cc2)CC1`, the outcome in [1] and in data set [2] was Active. In data set [7], this molecule came in with a Cmax of 94 ng/mL. The result in [3] was inactive. The inhibition entry in the data set on Macrophage is “inactive”. In addition, the AUC in the data set on Mus musculus is 137 ng·h/mL. Further, the values for the half-life in data set [8] and in [5] were 10.6 h and 1.27 h, respectively. In addition, the bioavailability in data set [9] is 72%. Moreover, the inhibition entry in data set [10] was “Active”.
